This is an account of results in ChEMBL document CHEMBL1155944 (J Med Chem, 2008).

A short description of assay [1]: (§1) Displacement of [3H]Muscimol from GABAA alpha-1-alpha-5 receptor in Sprague-Dawley rat brain cortex membrane. In a few lines: (§2)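 Well-washed membranes from adult male Sprague-Dawley rat cortex or cerebellum (50–200 μg protein). Incubated 60 min on ice in 50 mM Tris/citrate, pH 7.3, with 6 nM [3H]muscimol and test compound. […] Filtered and counted by scintillation. IC50 and pseudo-Hill coefficient obtained by nonlinear regression.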

The species entered for assay [2] is Rattus norvegicus. The description is as §1. In a few lines: as §2
In assay [3] the target is Gamma-aminobutyric acid receptor subunit alpha-4 (Rattus norvegicus) (UniProt P28471). Description: Antagonist activity at recombinant rat GABAA alpha-4-beta-3-gamma-2 receptor expressed in HEK293 cells assessed as inhibition of GABA-induced current at 1 mM by whole-cell patch-clamp technique. The format is functional, cell-based. Further details: scale not given: the % may be the effect or the level left. In a few lines:
(§3)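 HEK293 cells transiently transfected by calcium phosphate with rat αi, β3, γ2S and EGFP cDNAs, recorded 2 days later. Whole-cell patch clamp in HEPES saline, pH 7.35. […] Response expressed relative to the GABA-alone current. Data from at least four cells.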

In assay [4] the target is T1, GABA A receptor alpha-2/beta-2/gamma-2 (Rattus norvegicus) (UniProt P18508+P23576+P63138). Description: Intrinsic activity at recombinant rat GABAA alpha-2-beta-3-gamma-2 receptor expressed in HEK293 cells assessed as induction of current at 1 mM by whole-cell patch-clamp technique relative to GABA. Type of assay: cell-based. Summed up:
(§4)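 Rat αiβ3γ2S receptors transiently expressed in HEK293 cells, with EGFP marking transfected cells, recorded 2 days after transfection. Whole-cell patch clamp in HEPES saline, pH 7.35. Drug applied alone at 1, 10, 100 and 1000 μM. […] Data from at least four cells.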

Assay [5] has as its target T1, GABA A receptor alpha-2/beta-2/gamma-2 (Rattus norvegicus). Kind of assay: Antagonist activity at recombinant rat GABAA alpha-2-beta-3-gamma-2 receptor expressed in HEK293 cells assessed as inhibition of GABA-induced current at 1 mM by whole-cell patch-clamp technique. The format is functional, cell-based. Further details: scale not given: the % may be the effect or the level left. In a few lines:
as §3

The target in assay [6] is Gamma-aminobutyric acid receptor subunit alpha-6 (Rattus norvegicus) (UniProt P30191). Description: (§5) Displacement of [3H]Muscimol from GABAAalpha6 receptor in Sprague-Dawley rat brain cerebellum membrane. The format is tissue-based. In a few lines:
as §2

The target in assay [7] is Gamma-aminobutyric acid receptor subunit alpha-6 (Rattus norvegicus, UniProt P30191). The description is as §5. The format is tissue-based. In a few lines:
as §2

Assay [8] addresses GABA A receptor alpha-5/beta-3/gamma-2 (Rattus norvegicus) (UniProt P18508+P19969+P63079). Description: Intrinsic activity at recombinant rat GABAA alpha-5-beta-3-gamma-2 receptor expressed in HEK293 cells assessed as induction of current at 1 mM by whole-cell patch-clamp technique relative to GABA. The format is cell-based. In a few lines: as §4
Assay [9] addresses Gamma-aminobutyric acid receptor subunit alpha-6 (Rattus norvegicus) (UniProt P30191). Kind of assay: Displacement of [3H]Muscimol from GABAAalpha6 receptor in Sprague-Dawley rat brain cerebellum membrane at 100 uM. The format is tissue-based. In a few lines: as §2
For assay [10], the species on record is Rattus norvegicus. Kind of assay: Displacement of [3H]Muscimol from GABAA alpha-1-alpha-5 receptor in Sprague-Dawley rat brain cortex membrane at 100 uM. Summed up:
as §2

Assay [11] concerns the target Gamma-aminobutyric acid receptor subunit alpha-6 (Rattus norvegicus) (UniProt P30191). Description: Displacement of [3H]Muscimol from GABAAalpha6 receptor in Sprague-Dawley rat brain cerebellum membrane at 1 mM. The format is tissue-based. In a few lines:
as §2

Assay [12] has the same target. Description: Antagonist activity at recombinant rat GABAA alpha-6-beta-3-gamma-2 receptor expressed in HEK293 cells assessed as inhibition of GABA-induced current at 1 mM by whole-cell patch-clamp technique. Further details: scale not given: the % may be the effect or the level left. The format is functional, cell-based. In a few lines: as §3
The species named for assay [13] is Rattus norvegicus. Kind of assay: Displacement of [3H]Muscimol from GABAA alpha-1-alpha-5 receptor in Sprague-Dawley rat brain cortex membrane at 1 mM. Summed up:
as §2

Assay [14] has as its target Gamma-aminobutyric acid receptor subunit alpha-3 (Rattus norvegicus) (UniProt P20236). Description: Intrinsic activity at recombinant rat GABAA alpha-3-beta-3-gamma-2 receptor expressed in HEK293 cells assessed as induction of current at 1 mM by whole-cell patch-clamp technique relative to GABA. Type of assay: cell-based. Summed up: as §4
Assay [15] addresses Gamma-aminobutyric acid receptor subunit alpha-6 (Rattus norvegicus) (UniProt P30191). Description: Intrinsic activity at recombinant rat GABAA alpha-6-beta-3-gamma-2 receptor expressed in HEK293 cells assessed as induction of current at 1 mM by whole-cell patch-clamp technique relative to GABA. The format is cell-based. In a few lines:
as §4

In assay [16] the target is GABA-A receptor; alpha-1/beta-2/gamma-2 (Rattus norvegicus) (UniProt P18508+P62813+P63138). Description: Intrinsic activity at recombinant rat GABAA alpha-1-beta-3-gamma-2 receptor expressed in HEK293 cells assessed as induction of current at 1 mM by whole-cell patch-clamp technique relative to GABA. Type of assay: cell-based. In a few lines:
as §4

For assay [17], the target named is Gamma-aminobutyric acid receptor subunit alpha-4 (Rattus norvegicus) (UniProt P28471). Kind of assay: Intrinsic activity at recombinant rat GABAA alpha-4-beta-3-gamma-2 receptor expressed in HEK293 cells assessed as induction of current at 1 mM by whole-cell patch-clamp technique relative to GABA. Type of assay: cell-based. In a few lines:
as §4

Assay [18] relates to Oocyte. Description: Activity at rat GABAA alpha-1R66C-beta-2 receptor mutant expressed in Xenopus laevis oocytes assessed as inhibition of GABA-induced current at -60 mV by Two-Electrode voltage clamp method. The format is cell-based.
Assay [19] concerns Oocyte. Kind of assay: Activity at rat GABAA alpha-1T129C-beta-2 receptor mutant expressed in Xenopus laevis oocytes assessed as inhibition of GABA-induced current at -60 mV by Two-Electrode voltage clamp method. The format is cell-based.

Where only a bound is given, the exact number is not on record here.

Gamma-aminobutyric acid receptor subunit alpha-6 (Rattus norvegicus), sequence (P30191 whole entry): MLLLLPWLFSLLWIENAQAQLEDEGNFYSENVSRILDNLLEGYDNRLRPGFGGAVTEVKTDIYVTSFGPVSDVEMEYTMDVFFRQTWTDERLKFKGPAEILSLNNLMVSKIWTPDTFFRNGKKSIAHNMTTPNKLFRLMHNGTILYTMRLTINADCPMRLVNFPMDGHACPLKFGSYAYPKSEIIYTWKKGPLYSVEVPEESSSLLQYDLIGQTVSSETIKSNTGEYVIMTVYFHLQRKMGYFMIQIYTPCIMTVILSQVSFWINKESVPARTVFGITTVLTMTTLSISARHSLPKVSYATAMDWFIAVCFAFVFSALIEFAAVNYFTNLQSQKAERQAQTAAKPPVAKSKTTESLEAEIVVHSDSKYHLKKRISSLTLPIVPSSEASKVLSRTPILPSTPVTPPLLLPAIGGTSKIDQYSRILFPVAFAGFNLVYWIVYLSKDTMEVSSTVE
Gamma-aminobutyric acid receptor subunit alpha-4 (Rattus norvegicus), sequence (P28471 whole entry): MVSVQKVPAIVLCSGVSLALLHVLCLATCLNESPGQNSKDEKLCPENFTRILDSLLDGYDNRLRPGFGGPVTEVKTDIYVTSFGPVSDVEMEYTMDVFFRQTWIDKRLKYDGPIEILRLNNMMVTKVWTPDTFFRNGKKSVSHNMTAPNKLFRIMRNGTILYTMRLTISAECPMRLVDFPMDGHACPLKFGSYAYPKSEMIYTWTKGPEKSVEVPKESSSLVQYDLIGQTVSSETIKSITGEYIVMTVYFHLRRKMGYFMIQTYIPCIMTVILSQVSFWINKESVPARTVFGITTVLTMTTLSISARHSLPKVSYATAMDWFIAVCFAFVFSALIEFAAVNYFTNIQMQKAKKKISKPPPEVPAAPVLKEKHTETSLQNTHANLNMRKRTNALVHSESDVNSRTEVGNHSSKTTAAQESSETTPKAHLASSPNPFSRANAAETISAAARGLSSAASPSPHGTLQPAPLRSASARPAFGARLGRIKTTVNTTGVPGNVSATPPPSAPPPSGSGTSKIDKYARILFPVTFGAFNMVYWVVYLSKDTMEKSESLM
Gamma-aminobutyric acid receptor subunit alpha-6, sequence (P30191 whole entry): as the sequence (P30191 whole entry) above
Gamma-aminobutyric acid receptor subunit alpha-3 (Rattus norvegicus), sequence (P20236 whole entry): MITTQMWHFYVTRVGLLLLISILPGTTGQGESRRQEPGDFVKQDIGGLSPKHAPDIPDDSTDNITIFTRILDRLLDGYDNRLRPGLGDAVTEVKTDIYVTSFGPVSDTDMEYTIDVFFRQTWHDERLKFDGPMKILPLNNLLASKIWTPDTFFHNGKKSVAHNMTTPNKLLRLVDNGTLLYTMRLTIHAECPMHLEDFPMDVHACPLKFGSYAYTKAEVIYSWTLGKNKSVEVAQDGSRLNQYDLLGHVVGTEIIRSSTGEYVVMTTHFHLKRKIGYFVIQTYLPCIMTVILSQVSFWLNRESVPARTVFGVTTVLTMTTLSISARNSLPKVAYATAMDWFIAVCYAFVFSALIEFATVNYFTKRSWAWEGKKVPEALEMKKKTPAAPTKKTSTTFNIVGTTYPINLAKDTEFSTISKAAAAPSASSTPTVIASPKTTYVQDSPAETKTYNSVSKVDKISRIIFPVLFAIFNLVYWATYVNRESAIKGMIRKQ

Take `Oc1nnc(C2CCNCC2)o1`: the results for the IC50 in assay [1] and in assay [7] were 183 µM and 123 µM, respectively. For the same compound, the logIC50 in the assay filed under Rattus norvegicus [2] worked out at 2.26; in assay [6], 2.09. The Activity in assay [3] was 52%; in [4], 17%; in [5], 42%; in assay [8], 34%; in assay [12], 41%; in [14], 18%. Moreover, the inhibition in [9] is 38%; in the assay filed under Rattus norvegicus [10], 38%; in [11], 77%; in the assay filed under Rattus norvegicus [13] it was 79%.

Turning to `Cc1nnc(C2CCNCC2)o1`, the IC50 in assay [1] came to 109 µM; in assay [7], 76 µM. Further, the logIC50 is 2.04 in the assay filed under Rattus norvegicus [2] and 1.88 in assay [6]. The Activity is 29% in assay [15]; less than 10% in [4]; less than 10% in [16]; less than 10% in [8]; less than 10% in [17]; less than 10% in assay [14]. The inhibition amounted to 56% in assay [9], 48% in the assay filed under Rattus norvegicus [10], 91% in assay [11] and 87% in the assay filed under Rattus norvegicus [13].

On to `CS(=O)(=S)OCCNC(=O)CCCC[C@@H]1SC[C@@H]2NC(=O)N[C@@H]21` (stereo not given in full), for which the values for the inhibition in the assay with Oocyte [18] and in the assay on Oocyte [19] were 75% and 60%, respectively.
